Laboratory results taken from ChEMBL document CHEMBL3399938, “Chemopreventive flavonoids from Millettia pulchra Kurz var-laxior (Dunn) Z.Wei (Yulangsan) function as Michael reaction acceptors” (Bioorg Med Chem Lett, 2015).

Legend:
[1] = molecular target: NAD(P)H dehydrogenase [quinone] 1 (Mus musculus) (UniProt Q64669); experiment: Induction of NQO1 activity in mouse Hepa-1c1c7 cells assessed as induction ratio at 20 uM after 48 hr by NADPH-dependent MTT assay relative to control; format: cell-based
Sequence of NAD(P)H dehydrogenase [quinone] 1 (Mus musculus) (Q64669 whole entry): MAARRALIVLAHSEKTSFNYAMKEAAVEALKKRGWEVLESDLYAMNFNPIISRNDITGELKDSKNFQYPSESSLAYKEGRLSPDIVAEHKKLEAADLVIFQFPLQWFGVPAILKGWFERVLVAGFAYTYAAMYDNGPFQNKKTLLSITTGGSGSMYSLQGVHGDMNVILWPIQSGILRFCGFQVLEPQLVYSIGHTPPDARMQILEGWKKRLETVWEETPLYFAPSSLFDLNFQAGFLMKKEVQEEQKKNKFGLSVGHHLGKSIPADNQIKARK
In short: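 Hepa 1c1c7 cells were seeded at 1 × 10^4 cells/mL in α-MEM with 10% FBS, grown 24 h (5% CO2, 37 °C), then exposed to sample for 24 h. Lysis used 0.8% digitonin in 2 mM EDTA (pH 7.8) for 10 min at 37 °C. A menadione/NADP/glucose-6-phosphate dehydrogenase mix with 0.72 mM MTT was added, then read at 590 nm after 3 min shaking. IR = NQO1 activity of sample-treated over DMSO-treated cells; mean ± SE of three independent experiments.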

[2] = Cytotoxicity against mouse Hepa-1c1c7 cells assessed as cell viability at 20 uM […]; format: functional; conditions: read-out: Activity
In short: (§1)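 Hepa 1c1c7 cells were seeded at 1 × 10^4 cells/mL in α-MEM with 10% FBS and 0.1% penicillin–streptomycin, then grown 24 h at 37 °C in 5% CO2. Medium was replaced with fresh medium containing sample for another 24 h. Cells were then stained with 0.2% crystal violet in 2% ethanol for 10 min, washed and dried. Bound dye was dissolved in 0.5% SDS in 50% ethanol and read at 595 nm.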

[3] = Retention time of the compound by UPLC analysis; format: physicochemical; conditions: in the assay text read “preparative reverse-phase HPLC” for “UPLC”
[4] = molecular target: NAD(P)H dehydrogenase [quinone] 1 (Mus musculus) (UniProt Q64669); experiment: Induction of NQO1 activity in mouse Hepa-1c1c7 cells assessed as induction ratio at 10 uM […] by NADPH-dependent MTT assay relative to control; format: cell-based
[5] = Cytotoxicity against mouse Hepa-1c1c7 cells assessed as cell viability at 10 uM […]; format: functional; conditions: read-out: Activity; in short: as §1

COc1c(C(=O)/C=C/c2ccccc2)ccc2occc12
Ratio [1]: 2.01
viability at 20 µM [2]: 81%

CC1(C)C=Cc2c(ccc3c2OC(c2ccccc2)CC3=O)O1 (centres undefined)
Ratio [1]: 1.54
viability at 20 µM [2]: 114%

COc1c(-c2ccccc2)oc2c(ccc3occc32)c1=O [KARANJIN]
Ratio [1]: 1.57
viability at 20 µM [2]: 100%

COc1cc2c(c3oc(-c4ccccc4)cc(=O)c13)C=CC(C)(C)O2 [CANDIDIN]
Ratio [1]: 2.02
viability at 20 µM [2]: 79%

COc1c(C(=O)/C=C(\O)c2ccccc2)ccc2c1C=CC(C)(C)O2
Ratio [1]: 1.9
viability at 20 µM [2]: 77%

CC1(C)C=Cc2c(ccc(C(=O)/C=C/c3ccccc3)c2O)O1 [LONCHOCARPIN]
Ratio [1]: 1.7
viability at 20 µM [2]: 84%

COc1cc2c(c(O)c1C(=O)/C=C/c1ccccc1)C=CC(C)(C)O2
Ratio [1]: 2.14
viability at 20 µM [2]: 83%
Retention_time [3]: 131 min

CC1(C)C=Cc2c(ccc3c(=O)cc(-c4ccccc4)oc23)O1
Ratio [1]: 1.6
viability at 20 µM [2]: 99%

O=C(/C=C/c1ccccc1)c1ccc2occc2c1O
Ratio [1]: 1.75
viability at 20 µM [2]: 90%
Retention_time [3]: 58 min

COc1c(C(=O)C[C@@H](OC)c2ccccc2)ccc2occc12
Ratio [1]: 2.07
viability at 20 µM [2]: 92%

O=c1cc(-c2ccc(Br)cc2)oc2ccccc12
Ratio [4]: 2.17
viability at 10 µM [5]: 109%

CC1(C)C=Cc2c(c(O)cc3c(=O)cc(-c4ccccc4)oc23)O1
Ratio [1]: 2.14
viability at 20 µM [2]: 71%

COc1c(C(=O)/C=C(\O)c2ccccc2)ccc2occc12 [PONGAMOL]
Ratio [1]: 1.69
viability at 20 µM [2]: 78%

O=c1c2c(oc3c1ccc1occc13)-c1ccccc1OC2
Ratio [1]: 1.67
viability at 20 µM [2]: 97%

COc1cc2c(=O)cc(-c3ccccc3)oc2c2c1OC(C)(C)C=C2
Ratio [1]: 1.4
viability at 20 µM [2]: 106%

O=c1cc(-c2ccccc2)oc2c1ccc1occc12 [LANCEOLATIN B]
Ratio [1]: 1.64
viability at 20 µM [2]: 100%
